ChEMBL document CHEMBL2046277, “Design, synthesis and biological evaluation of β-carboline derivatives as novel inhibitors targeting B-Raf kinase” (Bioorg Med Chem Lett, 2012)

Biological target: Serine/threonine-protein kinase B-raf (Homo sapiens, UniProt P15056)
Assay: Inhibition of human wild type B-Raf kinase assessed as change in ATP consumption by luciferase-luiferin-coupled chemiluminescent assay
Method in brief: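 Wild-type B-Raf enzyme pre-incubated with compound 30 min at 30 °C, then ATP plus unactivated MEK1 substrate added and reacted 1 h at 30 °C. ADP-Glo reagent 40 min at 27 °C, then kinase detection reagent 30 min at 27 °C, luminescence read. IC50 fitted from inhibition rates; mean of two experiments.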

Chain of Serine/threonine-protein kinase B-raf (P15056 whole entry): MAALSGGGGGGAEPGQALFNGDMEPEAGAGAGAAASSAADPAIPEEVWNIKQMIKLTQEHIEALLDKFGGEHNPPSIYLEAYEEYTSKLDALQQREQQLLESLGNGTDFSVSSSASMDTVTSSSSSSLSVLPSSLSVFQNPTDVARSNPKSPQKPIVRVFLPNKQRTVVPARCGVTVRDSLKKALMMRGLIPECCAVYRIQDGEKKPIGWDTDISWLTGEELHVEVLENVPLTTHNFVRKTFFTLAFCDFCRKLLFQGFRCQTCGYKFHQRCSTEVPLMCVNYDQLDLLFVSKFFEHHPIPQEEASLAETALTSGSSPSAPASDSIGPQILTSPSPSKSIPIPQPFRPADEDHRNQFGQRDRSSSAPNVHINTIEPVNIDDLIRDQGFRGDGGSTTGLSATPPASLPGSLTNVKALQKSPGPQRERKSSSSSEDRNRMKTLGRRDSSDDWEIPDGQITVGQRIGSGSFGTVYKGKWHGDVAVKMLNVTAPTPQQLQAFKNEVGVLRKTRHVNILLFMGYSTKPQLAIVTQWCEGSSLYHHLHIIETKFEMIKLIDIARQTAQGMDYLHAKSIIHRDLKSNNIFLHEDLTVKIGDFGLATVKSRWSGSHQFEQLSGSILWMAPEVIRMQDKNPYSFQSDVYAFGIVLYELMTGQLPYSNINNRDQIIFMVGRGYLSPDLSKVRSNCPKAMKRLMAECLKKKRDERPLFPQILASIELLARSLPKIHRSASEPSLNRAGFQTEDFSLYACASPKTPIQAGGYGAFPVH

| SMILES | IC50 [µM] |
| --- | --- |
| NC(=O)c1nccc2c1[nH]c1ccc(S(N)(=O)=O)cc12 | 2.12 |
| NC(=O)c1nccc2c1[nH]c1ccc(S(=O)(=O)NCCCO)cc12 | 20.5 |
| CC(=O)NS(=O)(=O)c1ccc2[nH]c3cnccc3c2c1 | 59.1 |
| CC(O)CNS(=O)(=O)c1ccc2[nH]c3c(C(N)=O)nccc3c2c1 (stereo not drawn) | 22 |
| NC(=O)c1nccc2c1[nH]c1ccc(S(=O)(=O)Nc3ccccn3)cc12 | 3.76 |
| NC(=O)c1nccc2c1[nH]c1ccc(S(=O)(=O)NCCO)cc12 | 23.7 |
| COCCCNS(=O)(=O)c1ccc2[nH]c3c(C(N)=O)nccc3c2c1 | 22.7 |
| NS(=O)(=O)c1ccc2[nH]c3cnccc3c2c1 | 2.49 |
| Cc1ccc(NS(=O)(=O)c2ccc3[nH]c4c(C(N)=O)nccc4c3c2)cc1 | 20.5 |
| COC(CNS(=O)(=O)c1ccc2[nH]c3c(C(N)=O)nccc3c2c1)OC | 91.5 |
| NC(=O)c1nccc2c1[nH]c1ccc(S(=O)(=O)NC3CC3)cc12 | 9.07 |
| NC(=O)c1nccc2c1[nH]c1ccc(S(=O)(=O)Nc3ccccc3)cc12 | 2.74 |
| CN(C)CCCNS(=O)(=O)c1ccc2[nH]c3c(C(N)=O)nccc3c2c1 | 1.62 |
| CCN(CC)CCCNS(=O)(=O)c1ccc2[nH]c3c(C(N)=O)nccc3c2c1 | 2.81 |
| NC(=O)c1nccc2c1[nH]c1ccc(S(=O)(=O)NCC(O)CO)cc12 (stereo not drawn) | 45.1 |
| NC(=O)c1nccc2c1[nH]c1ccc(S(=O)(=O)Nc3ccc(F)cc3)cc12 | 8.89 |
| CCCNS(=O)(=O)c1ccc2[nH]c3c(C(N)=O)nccc3c2c1 | 28.5 |
| NC(=O)c1nccc2c1[nH]c1ccc(S(=O)(=O)Nc3nccs3)cc12 | 7.48 |
